Test results taken from ChEMBL document CHEMBL4414574, “Structure-Based Discovery and Development of a Series of Potent and Selective Bromodomain and Extra-Terminal Protein Inhibitors” (J Med Chem, 2019).
Calls of active or inactive are those of the source. The calls are words filed in the database; no cut-off is given here.

Experiments:
[1] = Metabolic stability in mouse liver microsomes at 1 uM preincubated for 5 mins followed by NADPH addition and measured after 5 to 30 mins by LC/MS/MS analysis; format: ADME, Microsome
Outline: (§1)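 Liver microsomes (0.5 mg/mL) preincubated 5 min at 37 °C with 1 μM compound in 0.1 M phosphate buffer pH 7.4 containing 1 mM EDTA and 5 mM MgCl2; started with 1 mM NADPH; sampled at 0, 5, 10 and 30 min; quenched with cold acetonitrile; parent remaining quantified by LC/MS/MS.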

[2] = biological target: T1, Bromodomain-containing protein 4 (Homo sapiens, UniProt O60885); test: Displacement of 5-FITC labelled (+)-JQ1 from His6-tagged human BRD4 bromodomain 1 expressed in Escherichia coli BL21(DE3) )-codon plus-RIL cells incubated for 4 hrs in dark condition by fluorescence anisotropy binding assay
[3] = Tmax in ICR mouse at 10 mg/kg, po administered via gavage measured after 0.25 to 24 hrs by UPLC/MS analysis; format: ADME, organism-based; settings: in vivo
Outline: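 Male ICR mice dosed orally (3, 10 or 100 mg/kg, per line) in 1% DMSO/0.5% HPMC vehicle; plasma drug levels measured.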

[4] = Cmax in ICR mouse at 10 mg/kg, po administered via gavage measured after 0.25 to 24 hrs by UPLC/MS analysis; format: ADME, organism-based; parameters: dose 10 mg/kg, route oral; settings: in vivo
Outline: (§2)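 Male ICR mice dosed orally in 1% DMSO/0.5% HPMC vehicle; plasma or brain drug levels used to derive Tmax, Cmax, AUC0-t, AUC0-inf and T1/2.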

MM1.S = test: Antiproliferative activity against human MM1S cells after 72 hrs by CCK8 or SRB assay; format: functional, cell-based
Outline: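 IC50 against MM.1S cell proliferation was taken as the mean of three independent experiments, each run in triplicate, reported with SEM.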

[5] = AUC (0 to t) in ICR mouse at 10 mg/kg, po administered via gavage measured after 0.25 to 24 hrs by UPLC/MS analysis; format: ADME, organism-based; parameters: time 0.25-24 hr, dose 10 mg/kg, route oral; settings: in vivo
Outline: (§3)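 Male ICR mice were dosed orally in 1% DMSO/0.5% HPMC vehicle. Plasma (and brain, where stated) concentrations gave Tmax, Cmax, T1/2, AUC0-t and AUC0-inf.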

[6] = Metabolic stability in human liver microsomes at 1 uM preincubated for 5 mins followed by NADPH addition and measured after 5 to 30 mins by LC/MS/MS analysis; format: ADME, Microsome; outline: as §1
Cytochrome P450 1A2 = biological target: T2, Cytochrome P450 1A2 (Homo sapiens, UniProt P05177); test: Time-dependent inhibition of CYP1A2 in human liver microsomes at 10 uM using phenacetin as substrate preincubated up to 30 mins followed by NADPH generating system addition and measured after 10 mins; format: ADME
T2 sequence (P05177 whole entry): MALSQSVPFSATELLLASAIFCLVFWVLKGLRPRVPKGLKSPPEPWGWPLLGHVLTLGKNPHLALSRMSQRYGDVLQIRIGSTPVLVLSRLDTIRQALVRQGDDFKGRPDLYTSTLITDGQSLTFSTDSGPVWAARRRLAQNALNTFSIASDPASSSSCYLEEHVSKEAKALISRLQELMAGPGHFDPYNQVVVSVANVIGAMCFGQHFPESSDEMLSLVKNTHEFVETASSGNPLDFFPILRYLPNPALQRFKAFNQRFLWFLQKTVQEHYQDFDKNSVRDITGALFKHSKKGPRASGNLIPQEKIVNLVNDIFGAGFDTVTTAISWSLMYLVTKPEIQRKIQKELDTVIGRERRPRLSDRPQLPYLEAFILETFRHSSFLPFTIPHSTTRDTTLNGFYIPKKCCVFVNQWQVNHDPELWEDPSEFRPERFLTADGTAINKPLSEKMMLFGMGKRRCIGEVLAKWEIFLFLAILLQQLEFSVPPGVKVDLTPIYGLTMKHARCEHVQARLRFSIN
Outline: (§4)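 Human liver microsomes 0.2 mg/mL, 100 mM phosphate pH 7.4, 10 μM test compound, preincubated 0, 5, 10 and 30 min at 37 °C; then NADPH plus probe cocktail (5 μM midazolam, 50 μM testosterone, 5 μM dextromethorphan, 10 μM diclofenac, 50 μM phenacetin, 50 μM S-(+)-mephenytoin) added; 10 min reaction; kobs in units of 10^-4/min.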

Cytochrome P450 2D6 = Cytochrome P450 2D6 (Homo sapiens, UniProt P10635); test: Time-dependent inhibition of CYP2D6 in human liver microsomes at 10 uM using dextromethorphan as substrate preincubated up to 30 mins followed by NADPH generating system addition and measured after 10 mins; format: ADME; outline: as §4
Chain of Cytochrome P450 2D6 (P10635 whole entry): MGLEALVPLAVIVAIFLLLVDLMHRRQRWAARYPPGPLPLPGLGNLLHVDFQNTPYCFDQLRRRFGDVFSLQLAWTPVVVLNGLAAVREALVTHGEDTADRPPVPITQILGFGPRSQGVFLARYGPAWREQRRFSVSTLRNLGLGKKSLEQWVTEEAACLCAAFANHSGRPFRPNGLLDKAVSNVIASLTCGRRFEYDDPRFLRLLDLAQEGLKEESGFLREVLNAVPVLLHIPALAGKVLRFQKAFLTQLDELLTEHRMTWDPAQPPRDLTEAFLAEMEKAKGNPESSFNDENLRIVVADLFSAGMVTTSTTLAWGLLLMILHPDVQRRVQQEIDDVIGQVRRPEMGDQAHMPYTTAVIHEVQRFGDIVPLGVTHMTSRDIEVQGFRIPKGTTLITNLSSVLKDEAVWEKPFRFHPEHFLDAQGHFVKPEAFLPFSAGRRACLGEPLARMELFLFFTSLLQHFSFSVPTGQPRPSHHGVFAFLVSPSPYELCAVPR

Cytochrome P450 2C19 = Cytochrome P450 2C19 (Homo sapiens, UniProt P33261); test: Time-dependent inhibition of CYP2C19 in human liver microsomes at 10 uM using mephenytoin as substrate preincubated up to 30 mins followed by NADPH generating system addition and measured after 10 mins; format: ADME; outline: as §4
Chain of Cytochrome P450 2C19 (P33261 whole entry): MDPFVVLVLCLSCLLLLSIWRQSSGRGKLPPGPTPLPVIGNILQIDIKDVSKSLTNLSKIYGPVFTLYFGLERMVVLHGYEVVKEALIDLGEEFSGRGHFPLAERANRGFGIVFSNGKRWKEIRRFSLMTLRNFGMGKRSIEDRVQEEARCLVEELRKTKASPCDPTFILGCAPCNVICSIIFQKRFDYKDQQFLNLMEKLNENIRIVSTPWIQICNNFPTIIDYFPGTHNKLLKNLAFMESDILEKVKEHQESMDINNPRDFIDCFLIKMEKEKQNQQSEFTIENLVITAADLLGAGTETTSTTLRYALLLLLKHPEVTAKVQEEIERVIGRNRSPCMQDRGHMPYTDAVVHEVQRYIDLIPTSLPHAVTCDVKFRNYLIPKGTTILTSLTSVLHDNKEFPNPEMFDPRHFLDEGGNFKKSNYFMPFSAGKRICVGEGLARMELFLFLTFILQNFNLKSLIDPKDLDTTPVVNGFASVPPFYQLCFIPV

[7] = AUC (0 to infinity) in ICR mouse at 10 mg/kg, po administered via gavage measured after 0.25 to 24 hrs by UPLC/MS analysis; format: ADME, organism-based; parameters: dose 10 mg/kg, route oral, time infinity; settings: in vivo; outline: as §3
Cytochrome P450 3A4 = Cytochrome P450 3A4 (Homo sapiens, UniProt P08684); test: Time-dependent inhibition of CYP3A4 in human liver microsomes at 10 uM using midazolam or testosterone as substrate preincubated up to 30 mins followed by NADPH generating system addition and measured after 10 mins; format: ADME; outline: as §4
Chain of Cytochrome P450 3A4 (P08684 whole entry): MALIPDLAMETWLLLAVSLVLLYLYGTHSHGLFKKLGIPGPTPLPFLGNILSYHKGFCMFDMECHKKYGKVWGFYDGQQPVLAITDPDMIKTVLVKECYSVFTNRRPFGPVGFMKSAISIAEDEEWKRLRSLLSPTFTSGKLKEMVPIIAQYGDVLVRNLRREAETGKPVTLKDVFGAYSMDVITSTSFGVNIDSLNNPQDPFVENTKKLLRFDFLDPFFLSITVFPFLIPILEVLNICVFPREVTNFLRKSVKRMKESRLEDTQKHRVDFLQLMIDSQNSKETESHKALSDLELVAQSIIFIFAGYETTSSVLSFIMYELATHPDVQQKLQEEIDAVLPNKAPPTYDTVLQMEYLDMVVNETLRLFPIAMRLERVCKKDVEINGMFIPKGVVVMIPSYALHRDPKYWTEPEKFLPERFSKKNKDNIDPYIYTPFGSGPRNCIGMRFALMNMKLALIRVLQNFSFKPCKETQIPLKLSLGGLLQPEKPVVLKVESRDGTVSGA

Cytochrome P450 2C9 = Cytochrome P450 2C9 (Homo sapiens, UniProt P11712); test: Time-dependent inhibition of CYP2C9 in human liver microsomes at 10 uM using diclofenac as substrate preincubated up to 30 mins followed by NADPH generating system addition and measured after 10 mins; format: ADME; outline: as §4
Chain of Cytochrome P450 2C9 (P11712 whole entry): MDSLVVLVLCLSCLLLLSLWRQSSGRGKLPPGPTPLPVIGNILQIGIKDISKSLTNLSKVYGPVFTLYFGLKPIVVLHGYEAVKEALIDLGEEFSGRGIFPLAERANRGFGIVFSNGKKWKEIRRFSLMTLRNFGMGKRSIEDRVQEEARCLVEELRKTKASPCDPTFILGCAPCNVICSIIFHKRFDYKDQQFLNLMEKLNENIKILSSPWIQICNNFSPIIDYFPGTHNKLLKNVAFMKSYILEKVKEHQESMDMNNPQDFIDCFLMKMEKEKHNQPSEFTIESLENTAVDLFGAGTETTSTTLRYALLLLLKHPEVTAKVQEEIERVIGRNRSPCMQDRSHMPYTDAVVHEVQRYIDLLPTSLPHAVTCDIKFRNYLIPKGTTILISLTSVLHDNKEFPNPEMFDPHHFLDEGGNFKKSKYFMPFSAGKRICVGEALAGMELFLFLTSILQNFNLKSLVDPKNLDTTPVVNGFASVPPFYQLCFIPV

[8] = Half life in ICR mouse at 10 mg/kg, po administered via gavage measured after 0.25 to 24 hrs by UPLC/MS analysis; format: ADME, organism-based; settings: in vivo; outline: as §2
[9] = biological target: Histone acetyltransferase p300 (Homo sapiens) (UniProt Q09472); test: Inhibition of EP300 (unknown origin) at 1 uM
Outline: (§5)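 Bromodomain binding panel (32 bromodomains) screened at 1 μM; primary binding read-out reported as percent of control, lower values meaning stronger binding.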

CYP2C9 = CYP2C9 (Homo sapiens, UniProt P11712); test: Reversible inhibition of CYP2C9 in human liver microsomes at 10 uM using diclofenac as substrate preincubated for 5 mins followed by NADPH generating system addition and measured after 20 mins relative to control; format: ADME; settings: probe diclofenac
Chain of CYP2C9 (P11712 whole entry): as above
Outline: (§6)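 Human liver microsomes 0.2 mg/mL, 100 mM phosphate pH 7.4, 10 μM test compound, probe cocktail (10 μM midazolam, 100 μM testosterone, 10 μM dextromethorphan, 20 μM diclofenac, 100 μM phenacetin, 100 μM mephenytoin); organic solvent <1%; 5 min preincubation at 37 °C, started with NADPH-generating system, 20 min reaction; metabolite formation expressed relative to PBS control.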

[10] = biological target: Bromodomain-containing protein 2 (Homo sapiens) (UniProt P25440); test: Inhibition of BRD2 bromodomain 1 (unknown origin)
Chain of Bromodomain-containing protein 2 (Homo sapiens) (P25440 whole entry, looked up): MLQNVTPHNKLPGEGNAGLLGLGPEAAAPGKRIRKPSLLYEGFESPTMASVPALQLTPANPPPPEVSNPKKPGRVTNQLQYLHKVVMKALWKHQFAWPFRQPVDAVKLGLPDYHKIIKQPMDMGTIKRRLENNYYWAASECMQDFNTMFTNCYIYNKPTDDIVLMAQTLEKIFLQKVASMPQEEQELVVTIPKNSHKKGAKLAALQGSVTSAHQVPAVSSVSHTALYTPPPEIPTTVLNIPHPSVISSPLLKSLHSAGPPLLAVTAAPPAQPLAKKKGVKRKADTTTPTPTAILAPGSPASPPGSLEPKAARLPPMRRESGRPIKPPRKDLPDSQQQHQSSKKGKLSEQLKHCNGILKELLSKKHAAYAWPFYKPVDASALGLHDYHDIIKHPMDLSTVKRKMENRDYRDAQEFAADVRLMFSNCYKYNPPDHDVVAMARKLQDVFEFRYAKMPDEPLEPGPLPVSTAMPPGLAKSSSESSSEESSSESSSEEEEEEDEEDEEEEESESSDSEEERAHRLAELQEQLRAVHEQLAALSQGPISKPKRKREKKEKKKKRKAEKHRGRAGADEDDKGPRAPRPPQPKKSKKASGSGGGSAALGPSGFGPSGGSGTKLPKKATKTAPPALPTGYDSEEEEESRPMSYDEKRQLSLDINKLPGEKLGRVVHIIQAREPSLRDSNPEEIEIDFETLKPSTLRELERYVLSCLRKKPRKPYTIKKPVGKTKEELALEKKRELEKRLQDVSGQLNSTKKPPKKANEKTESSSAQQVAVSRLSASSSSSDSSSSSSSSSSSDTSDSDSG

[11] = biological target: T1, Bromodomain-containing protein 4; test: Inhibition of BRD4 bromodomain 1 (unknown origin)
Outline: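 BRD4 BD1 (His6-tagged, E. coli BL21(DE3)-expressed, Ni-NTA purified) at 10 nM with 5 nM FITC-labelled (+)-JQ1 tracer; 50 mM HEPES pH 7.4, 150 mM NaCl, 0.5 mM CHAPS, DMSO 2‰ final; graded inhibitor; 4 h dark equilibration at room temperature; fluorescence anisotropy read (ex 485/em 530 nm). IC50 from two independent experiments in duplicate, mean ± SEM.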

[12] = biological target: Bromodomain-containing protein 2 (Homo sapiens) (UniProt P25440); test: Inhibition of BRD2 bromodomain 2 (unknown origin); outline: as §5
[13] = biological target: T1, Bromodomain-containing protein 4; test: Inhibition of BRD4 bromodomain 2 (unknown origin)
CYP1A2 = CYP1A2 (Homo sapiens, UniProt P05177); test: Reversible inhibition of CYP1A2 in human liver microsomes at 10 uM using phenacetin as substrate preincubated for 5 mins followed by NADPH generating system addition and measured after 20 mins relative to control; format: ADME; settings: probe phenacetin; outline: as §6
[14] = Intrinsic clearance in mouse liver microsomes at 1 uM preincubated for 5 mins followed by NADPH addition and measured after 5 to 30 mins by LC/MS/MS analysis; format: ADME, Microsome; settings: read-out: CLH; outline: as §1
[15] = Intrinsic clearance in human liver microsomes at 1 uM preincubated for 5 mins followed by NADPH addition and measured after 5 to 30 mins by LC/MS/MS analysis; format: ADME, Microsome; settings: read-out: CLH; outline: as §1
[16] = Half life in human liver microsomes at 1 uM preincubated for 5 mins followed by NADPH addition and measured after 5 to 30 mins by LC/MS/MS analysis; format: ADME, Microsome
CYP2C19 = CYP2C19 (Homo sapiens, UniProt P33261); test: Reversible inhibition of CYP2C19 in human liver microsomes at 10 uM using mephenytoin as substrate preincubated for 5 mins followed by NADPH generating system addition and measured after 20 mins relative to control; format: ADME; settings: probe mephenytoin; outline: as §6
Chain of CYP2C19 (P33261 whole entry): as the sequence (P33261 whole entry) above

[17] = Half life in mouse liver microsomes at 1 uM preincubated for 5 mins followed by NADPH addition and measured after 5 to 30 mins by LC/MS/MS analysis; format: ADME, Microsome; settings: mouse liver microsomes
CYP3A4 = CYP3A4 (Homo sapiens, UniProt P08684); test: Reversible inhibition of CYP3A4 in human liver microsomes at 10 uM using midazolam or testosterone as substrate preincubated for 5 mins followed by NADPH addition and measured after 20 mins relative to control; format: ADME; settings: probe midazolam or testosterone; outline: as §6
Chain of CYP3A4 (P08684 whole entry): as the sequence (P08684 whole entry) above

CYP2D6 = CYP2D6 (Homo sapiens, UniProt P10635); test: Reversible inhibition of CYP2D6 in human liver microsomes at 10 uM using dextromethorphan as substrate preincubated for 5 mins followed by NADPH generating system addition and measured after 20 mins relative to control; format: ADME; settings: probe dextromethorphan; outline: as §6
Chain of CYP2D6 (P10635 whole entry): as the sequence (P10635 whole entry) above

| Structure (SMILES) | Stability [1] | IC50 [2] | Tmax [3] | Cmax [4] | IC50 (MM1.S) | AUC(0-t) [5] | Stability [6] | TDI (Cytochrome P450 1A2) | TDI (Cytochrome P450 2D6) | TDI (Cytochrome P450 2C19) | AUC(0-inf) [7] | TDI (Cytochrome P450 3A4) | TDI (Cytochrome P450 2C9) | half-life [8] | inhibition [9] | inhibition at 20 min, 10 µM (CYP2C9) | inhibition activity call (active/inactive) [10] | inhibition [11] | inhibition [12] | inhibition [13] | further results |
| --- | --- | --- | --- | --- | --- | --- | --- | --- | --- | --- | --- | --- | --- | --- | --- | --- | --- | --- | --- | --- | --- |
| Cc1ccc(-n2cnnc2-c2ccc3c(c2)N(C2CC2)C(C)C(=O)N3C)cc1 (centres undefined) | Stable | 8.6 nM | 18 min | 163 ng/mL | 6.7 nM | 161 ng·h/mL | Stable | Not Active | Not Active | Not Active | 164 ng·h/mL | Not Active | Not Active | 90 min | – | – | – | – | – | – | – |
| Cc1ccc(-n2c(C)nnc2-c2ccc3c(c2)N(C2CCCC2)[C@H](C)C(=O)N3C)cc1 | Stable | 5.2 nM | – | – | 3.9 nM | – | Stable | Not Active | Not Active | Not Active | – | Not Active | Not Active | – | inactive | > 50% | Active | Active | Active | Active | – |
| Cc1ccc(-n2nc(C(=O)N3CCN(C)CC3)nc2-c2ccc3c(c2)N(C2CC2)C(C)C(=O)N3C)cc1 (centres undefined) | – | 9.4 nM | 18 min | 1230 ng/mL | 8 nM | 2740 ng·h/mL | – | 41 ×10⁻⁴ /min | 14 ×10⁻⁴ /min | Not Active | 2760 ng·h/mL | 19 ×10⁻⁴ /min | 19 ×10⁻⁴ /min | 102 min | – | 6% | – | – | – | – | inhibition at 20 min, 10 µM (CYP1A2): 2%; microsomal CLint at 1 µM [14]: 13 µL/min/mg; microsomal CLint at 1 µM [15]: 22 µL/min/mg; half-life at 1 µM [16]: 62 min; inhibition at 20 min, 10 µM (CYP2C19): 17%; half-life at 1 µM [17]: 107 min; inhibition at 20 min, 10 µM (CYP3A4): 12% |
| Cc1ccc(-n2nc(C(=O)N3CCN(C)CC3)nc2-c2ccc3c(c2)N(C2CCCC2)[C@H](C)C(=O)N3C)cc1 | – | 5.4 nM | 18 min | 42900 ng/mL | 26.1 nM | 58100 ng·h/mL | – | 51 ×10⁻⁴ /min | Not Active | 141 ×10⁻⁴ /min | 58100 ng·h/mL | 55 ×10⁻⁴ /min | 74 ×10⁻⁴ /min | 36 min | inactive | 30% | Active | Active | Active | Active | microsomal CLint at 1 µM [14]: 34 µL/min/mg; microsomal CLint at 1 µM [15]: 61 µL/min/mg; half-life at 1 µM [16]: 23 min; inhibition at 20 min, 10 µM (CYP2C19): 19%; half-life at 1 µM [17]: 41 min; inhibition at 20 min, 10 µM (CYP3A4): 31%; inhibition at 20 min, 10 µM (CYP2D6): 3% |
